Article PMC6357779 (Journal of biomolecular screening, 2013)
Where a SMILES comes first, the peptide text is derived from it. The star is where a group is joined. Cbz = O=C(OCc1ccccc1)*

Assays:
[1] = molecular target: GFP-GRER chimera (N-terminus of the glucocorticoid receptor fused to the human ERα ligand binding domain) (Homo sapiens, UniProt P03372); assay: GFP-GRER nuclear translocation high-content imaging assay in 6020 cells; format: cell-based
[2] = tested on: estradiol-mediated transactivation (ERE-tk-luc) in MCF-7 cells; assay: Estradiol competition transactivation luciferase reporter assay in MCF-7 cells; format: cell-based, human
How it was run: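 MCF-7 cells moved to phenol red–free DMEM with 10% charcoal-stripped FBS for 24 h, then plated at 100,000 cells/well (96-well). Next day each well was transfected with 200 ng ERE-tk-luc plasmid using Lipofectamine LTX. Cells then received 100 nM estradiol alone, test compound alone (100 nM), or estradiol plus 100 nM, 1 μM or 10 μM test compound. Bright-Glo luminescence was read, and RLU normalized to no-compound wells. Triplicates, three biological replicates.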

[3] = tested on: estrogen receptor (ERE-tk-luc reporter) in MCF-7 cells; assay: ERE-tk-luc luciferase transactivation assay in MCF-7 cells; format: cell-based, human; conditions: MCF-7, 10 μM compound, 24 h, RLU normalized to no compound added
[4] = MCF-7, 100 nM estradiol + 10 μM compound

Chain of GFP-GRER chimera (N-terminus of the glucocorticoid receptor fused to the human ERα ligand binding domain) (P03372 302-595, change not shown): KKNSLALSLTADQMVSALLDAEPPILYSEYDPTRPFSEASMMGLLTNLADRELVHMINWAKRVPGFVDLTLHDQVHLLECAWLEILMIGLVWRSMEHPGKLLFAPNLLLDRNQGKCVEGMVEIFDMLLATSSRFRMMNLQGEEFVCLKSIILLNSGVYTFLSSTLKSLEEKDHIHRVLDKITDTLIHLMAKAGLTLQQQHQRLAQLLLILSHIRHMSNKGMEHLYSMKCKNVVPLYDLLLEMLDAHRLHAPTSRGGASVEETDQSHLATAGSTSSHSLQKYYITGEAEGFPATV
Chain of GFP-GRER chimera (N-terminus of the glucocorticoid receptor fused to the human ERα ligand binding domain) (P06536 1-565, change not shown, further chain): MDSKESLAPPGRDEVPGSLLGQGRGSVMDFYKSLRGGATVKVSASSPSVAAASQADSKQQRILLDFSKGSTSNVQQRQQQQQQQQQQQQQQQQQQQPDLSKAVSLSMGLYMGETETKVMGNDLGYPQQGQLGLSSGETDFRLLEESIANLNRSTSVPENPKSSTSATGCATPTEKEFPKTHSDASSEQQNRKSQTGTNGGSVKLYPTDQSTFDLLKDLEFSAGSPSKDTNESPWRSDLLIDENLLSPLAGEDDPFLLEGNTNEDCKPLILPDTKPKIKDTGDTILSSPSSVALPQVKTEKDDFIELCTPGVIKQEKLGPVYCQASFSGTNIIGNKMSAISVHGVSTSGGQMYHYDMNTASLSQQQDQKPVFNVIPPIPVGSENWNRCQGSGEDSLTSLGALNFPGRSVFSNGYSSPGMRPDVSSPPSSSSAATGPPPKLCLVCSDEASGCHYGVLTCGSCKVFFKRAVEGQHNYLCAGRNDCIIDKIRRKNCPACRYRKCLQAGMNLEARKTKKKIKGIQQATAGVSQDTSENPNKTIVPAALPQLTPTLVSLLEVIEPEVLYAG

Molecule	fold transactivation induction (transactivation potential) [3]	other results
CC(C)C[C@H](NC(=O)[C@H](Cc1ccccc1)NC(=O)c1cnccn1)B(O)O [bortezomib]	0.78	EC50 [1]: 37 nM; decrease in estradiol-mediated transactivation ([2]; MCF-7, 100 nM estradiol + 100 nM compound): 60%; decrease in estradiol-mediated transactivation ([2]; MCF-7, 100 nM estradiol + 1 μM compound): 54%; decrease in estradiol-mediated transactivation [2, 4]: 29%
CC(C)C[C@@H](C=O)NC(=O)[C@H](CC(C)C)NC(=O)[C@H](CC(C)C)NC(=O)OCc1ccccc1 [MG132] (Cbz-Leu-Leu-Leu-aldehyde)	0.61	EC50 [1]: 192 nM
O=C(c1ccc(OCCN2CCCCC2)cc1)c1c(-c2ccc(O)cc2)sc2cc(O)ccc12 [raloxifene]	0.89	
tetrocarcin A [NSC 333856]	1.34	
CC#C[C@]1(O)CC[C@H]2[C@@H]3CCC4=CC(=O)CCC4=C3[C@@H](c3ccc(N(C)C)cc3)C[C@@]21C [RU486]	0.4	
C[C@]12CC[C@@H]3c4ccc(O)cc4C[C@@H](CCCCCCCCC[S+]([O-])CCCC(F)(F)C(F)(F)F)[C@H]3[C@@H]1CC[C@@H]2O (stereo partly drawn) [ICI 182,780]	0.24	
CC/C(=C(\c1ccccc1)c1ccc(OCCN(C)C)cc1)c1ccccc1 [tamoxifen]		decrease in estradiol-mediated transactivation [2, 4]: 51%
